Experimental data from the EternaBench riboswitch data.

Test system: MS2 coat protein
Assay: apparent Kd, MS2 coat protein; higher = weaker binding; RNA-MaP array; FMN 200 µM where present
Summary of the method: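 Stalled E. coli RNA polymerase transcribed the designs on Illumina sequencing-chip clusters. SNAP-549-labelled MS2 coat protein was titrated from 0.7 or 1.5 nM, doubling to 3 µM, without and then with constant ligand, in 100 mM Tris-HCl pH 7.5, 80 mM KCl, 4 mM MgCl2, BSA, DTT, yeast tRNA and Tween-20. Per-cluster binding curves were fitted to green signal normalised to red-channel RNA signal and control-cluster median Fmax. The apparent Kd is the median of the filtered fits.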

[1] = designed as: ON switch for flavin mononucleotide, no ligand
[2] = ligand present: flavin mononucleotide, designed as: ON switch for flavin mononucleotide
[3] = designed as: OFF switch for flavin mononucleotide, no ligand
[4] = ligand present: flavin mononucleotide, designed as: OFF switch for flavin mononucleotide

Sequence	apparent Kd [1] [nM]	apparent Kd [2] [nM]	apparent Kd [3] [nM]	apparent Kd [4] [nM]
UGGUACUAGGGAGGAUAUGGGAAGAUACAUGAGGAUCACCCAUGUUUAUGAAUGCCGAGAGGCAACUAGAAGGCCCUAGUACCU	292	13	–	–
UGGUACUAGGGAGGAUAUGGGAAGGUACAUGAGGAUCACCCAUGUUUAAGAAUGCCGAGAGGCAACUAGAAGGCCCUAGUACCU	204	13.6	–	–
UGGUUAUAUGAAGGAUAUACUUAACAUGAGGAUCACCCAUGUGGUGUUGUGAGUGAGUGAGUUUAGUAGAAGGUCAAUUCUUUU	–	–	176	197
UGGUUGUGUGUCAGGAUAUGGUCUGGUGUUUCGGGCUAGAAGGGACAUGAGGAUCACCCAUGUGGCUGGUGCGC	–	–	149	186
UGGUUUGGGCUAGAUGCACAGACAUGAGGAUCACCCAUGUCUGAGGAUAUGCGUCAACAUAGGCAGCAGAAGGCAGACAUUCGC	–	–	16.8	30.5
UGUAAUGUUAUUACAGAGGUUUAGAAGGAUAUACAUCGACAUGACCGUACAUGAGGAUCACCCAUGUAGAAGGUCUAACUUCGU	–	–	5.43	5.31
UGUAUGUAGGCAGGAUAUACAUGAAUAUAUAUGAUGUAGUAUGAUGUAACAUGAGGAUCACCCAUGUAGAAGGGCCAGUGUAUG	–	–	77.8	129
UGUCCAUAGCAGAAGGACAUGAAUAAACAUGAAAACAUGAGGAUCACCCAUGUAGGAUAUGCUAUGGACUAAGAGCGAAAGCUC	–	–	7.06	48.1
UGUCCAUAGCAGAAGGACAUGAGGAUCACCCAUGUAAUCAUACAACCAAAUGUAGGAUAUGCUAUGGACUAAGAGCGAAAGCUC	–	–	7.5	34.4
UGUCCAUAGCAGAAGGCACAUCCACAAAAUAAAACAUGAGGAUCACCCAUGUGAGGAUAUGCUAUGGACUAAGAGCGAAAGCUC	–	–	5.44	21.8
UGUCGCAGCAGAGGAUAUUACAUGAGGAUCACCCAUGUAUGAACCAAUAGCUGGAAACAGCAAUGUAAGAAGGCUGCUCCGACA	–	–	11.7	128
UGUCGGAGCAGAGGAUAUUACAUGAGGAUCACCCAUGUAAUAAGAUCAAGCUGGAAACAGCAAUGUAAGAAGGCUGCUCCGACA	–	–	16.9	43.3
UGUCGGAGCAGAGGAUAUUACAUGAGGAUCACCCAUGUAUCAACCAAUAGCUGGAAACAGCAAUGUAAGAAGGCUGCUCCGACA	–	–	7.54	19.8
UGUCGGAGCAGAGGAUAUUACAUGAGGAUCACCCAUGUAUGAACCAAUAGAUGGAAACAGCAAUGUAAGAAGGCUGCUCCGACA	–	–	95.9	346
UGUCGGAGCAGAGGAUAUUACAUGAGGAUCACCCAUGUAUGAACCAAUAGCUGGAAACAGCAAUGUAAGAAGGCGGCUCCGACA	–	–	5.18	9.07
UGUCGGAGCAGAGGAUAUUACAUGAGGAUCACCCAUGUAUGAACCAAUAGCUGGAAACAGCAAUGUAAGAAGGCUGCGCCGACA	–	–	12.5	153
UGUCGGAGCAGAGGAUAUUACAUGAGGAUCACCCAUGUAUGAACCAAUAGCUGGGAACAGCAAUGUAAGAAGGCUGCUCCGACA	–	–	18.6	201
UGUCGGAGCAGAGGAUAUUACAUGAGGAUCACCCAUGUAUGAACCAAUAGUUGGAAACAGCAAUGUAAGAAGGCUGCUCCGACA	–	–	11.5	94.6
UGUCGGUGCAGAGGAUAUUACAUGAGGAUCACCCAUGUAUGAACCAAUAGCUGGAAACAGCAAUGUAAGAAGGCUGCUCCGACA	–	–	11.8	168
UGUCUGAGCAGAGGAUAUUACAUGAGGAUCACCCAUGUAUGAACCAAUAGCUGGAAACAGCAAUGUAAGAAGGCUGCUCCGACA	–	–	12.6	199
UGUCUGUCAGGAUAUCCAGAAGAGAAGAAAGUAAGAUGAGUGGAGAAGGGACAUGAGGAUCACCCAUGUAAUUA	–	–	31	36.4
UGUGAGAUGAUGUUAGAUAGGAGAACAUGAGGAUCACCCAUGUAGGAUAUUCAAAGACGAAGAUAGAAGAAGGACAUAGGUAUC	–	–	30.3	78.2
UGUGAGUUGAUGUUAGAUAGGAGUACAUGAGGAUCACCCAUGUAGGAUAUUCAAAGACGCAGAUAGAAGAAGGACAUAGGUUUC	–	–	16.1	14.8
UGUGCGUAUGUGAGGAUAUGCUGGUCCUUGGAUCAGCAGAAGGCACAUGAGGAUCACCCAUGUGGUGUCGUACC	–	–	314	48
UGUGCGUAUGUGAGGAUAUGCUGGUCCUUGGCUCGGCAGAAGGCACAUGAGGAUCACCCAUGUGGUGUCGUACA	–	–	227	37.5
UGUGUCUGUAGAGGAUAUCCGAGCGUUCGGCGAGGAGAAGGCUGCAACACAUGAGGAUCACCCAUGUAGGUUGUGUCUCCCUAC	–	–	10.9	32.2
UGUGUGAGACAGGAUAUGCCGGAUGAAAGGCAGGUAGAAGGGUCUACAUGAGGAUCACCCAUGUGGCCGGUUGG	–	–	17.4	18.7
UGUGUGAGACAGGAUAUGCCGGUUGUAUUGCUGGUAGAAGGGUCUACAUGAGGAUCACCCAUGUGGCCGGUUGG	–	–	18.6	23.2

Sequence	apparent Kd [1] [nM]	apparent Kd [2] [nM]	apparent Kd [3] [nM]	apparent Kd [4] [nM]
UGUGUGUGACAGGAUAUGCUGGUUGUGAGGCGGGUAGAAGGGUCUACAUGAGGAUCACCCAUGUGGCCGGUUGG	–	–	18.7	18.7
UGUGUGUGGCAGGAUAUGCCGGUCGUUGGUCGGGUAGAAGGGUCUACAUGAGGAUCACCCAUGUGGCCGGUUGG	–	–	46.8	44
UGUGUGUGGGCAGGAUAUGCGUGAAGAUGUAUGAUGUAGUGUGAUGUAACAUGAGGAUCACCCAUGUAGAAGGGCCGGUGUGUG	–	–	124	129
UGUGUUGCGCAGGAUAUGCUGGACAUGAGAGCUGCAGAAGGGCGAACAUGAGGAUCACCCAUGUUUUCCUCGGC	–	–	14.1	14.6
UGUUACUAGUAAGGAUAUACUUGCAAUAAGCUUGUAGAAGGUACAGUCUUUUGUAUAACAUGUUUACAUGAGGAUCACCCAUGU	10.6	9.66	–	–
UGUUACUAGUAAGGAUAUACUUGCGAUAAGCUUGUAGAAGGUACAGUCUUUUGUAUAACACGUUUACAUGAGGAUCACCCAUGU	6.94	6.01	–	–
UGUUGUAAUACAGGAUAUAUAUUAUUUUUAUUUAUAGAAGGGUAAUCACAUGAGGAUCACCCAUGUAUAUACGAGGAAGAAGAG	209	251	–	–
UGUUGUAUUACAGGAUAUCUAUGAUUUUUGUUUAGAGAAGGGUAUUCACAUGAGGAUCACCCAUGUAUAUACGAGGAAGUUGUG	60.3	74.7	–	–
UGUUGUAUUACAGGAUAUCUAUUGUUUUUAUUUAGAGAAGGGUAUUCACAUGAGGAUCACCCAUGUAUAUACGAGGAAGUUGUG	59.4	63.2	–	–
UUAAAAGUGACAUGAGGAUCACCCAUGUGAAUUAGUAGUAGCAGAAGGCACGUGGGAAGACCAAGUGAGGAUAUGUAGCUUUAA	515	44	–	–
UUAAAUCAUGUAGGAUAUGCAUGGCGAAGCUACGCAGAAGGACAUGAGGAUCACCCAUGUUAAAGCGACCGAGUUCGGUUGCAA	–	–	124	214
UUAAAUCAUGUAGGAUAUGCAUGGCGAAGCUACGCAGAAGGACAUGAGGAUCACCCAUGUUAUAGCUACCGAGUAAGGUGGCAA	–	–	92.6	227
UUAAAUCAUGUAGGAUAUGCAUGGCGAAGCUACGCAGAAGGACAUGAGGAUCACCCAUGUUCAAGCUACCGAGUUCGGUGGCAA	–	–	23.3	148
UUAAAUCAUGUAGGAUAUGCAUGGCGAAGCUACGCAGAAGGACAUGAGGAUCACCCAUGUUCUGGCUACCGAGUACGGUGGCAA	–	–	20.5	81.2
UUAAAUCGAAACAUGAGGAUCACCCAUGUGUUGUAAUUAACAUAGGAUAUGUAAAUACUUUUUUAAUAGAAGGAUGAUAAUACU	17	12.9	–	–
UUAAAUCGAAACAUGAGGAUCACCCAUGUGUUGUAAUUAAUAUAGGAUAUGUAUAUACUUUUAUAAUAGAAGGAUGAUAAUACU	15.4	11.1	–	–
UUAAUAUAUCAGGAUAUGAUUAUAUGUGUUGAAUCAGAAGGGAUAACAUGAGGAUCACCCAUGUUGUGGAGUGA	–	–	69.3	206
UUAAUGACUGUGAGGAUAUCGGAUAGAUAGAUAUUCGAGAAGGUACAUGAGGAUCACCCAUGUGUGAUUAGAGA	–	–	245	291
UUAAUGUGAGGAUAUCAAGAGAGAAAGAGUAAUGGUAAAUAUGAGAAGGCACAUGAGGAUCACCCAUGUUCUUC	–	–	15.9	15.5
UUAAUGUGAGGAUAUCAGGUGUGCUAGCGUACUGGUACAUCUGAGAAGGCACAUGAGGAUCACCCAUGUUCUUC	–	–	37	135
UUAAUUAAUUAAUUCCAGUUUACAUGAGGAUCACCCAUGUAUAAGGAUAUGCAGUGGAAUACACUGCAGAAGGUAUACAUCUGG	–	–	18.4	35.8
UUAAUUAAUUAAUUGCAGAAUUACAUGAGGAUCACCCAUGUAUAGGAUAUCGUCAGGAAUACUGACGAGAAGGAUACAUACUGC	–	–	17.9	26.6
UUAAUUAUACAAGGAUAUCUAUUGUAGUUUCGACUGACAUGAGGAUCACCCAUGUAAAUAUGUUAAGAGAAGGUGUAUUUUAAA	56.8	40.4	–	–
UUAAUUAUACAAGGAUAUCUAUUGUAGUUUCGACUUACAUGAGGAUCACCCAUGUUAAUAUGUUUAGAGAAGGUGUAUUUUCUG	51	49.5	–	–
UUAAUUAUACAAGGAUAUCUAUUGUUAUGUCGACUUACAUGAGGAUCACCCAUGUUAAUAUAUGAAGAGAAGGUGUAUUUUCAG	157	90	–	–
UUAAUUAUACAAGGAUAUCUAUUGUUCUUUCGACUUACAUGAGGAUCACCCAUGUUAAUAUAUAUAGAGAAGGUGUAUUUUCAG	43.3	25.4	–	–
UUACCUCAUGAGAAGGACAUGAGGAUCACCCAUGUAGGAUAUCGUGGGAGACAGGUAUUGAAUCUUCGGAUUCAAUACCUGUCU	418	25.5	–	–
